Columns and labels:
HL-60 = test: Cytotoxicity against human HL60 cells after 69 hrs by MTT assay; assay type: functional, cell-based; details: HL-60, 69 h
Outline: (§1)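 Tumor lines from NCI, kept in RPMI 1640 with 10% FBS, 2 mM glutamine, penicillin/streptomycin, 37 °C, 5% CO2. Seeded at 0.7 × 10^5 cells/well (adherent) or 0.3 × 10^6 cells/well (suspension). Compounds at 0.078-5 µg/mL in DMSO (final below 0.1%), 69 h, then MTT 0.5 mg/mL for 3 h. Formazan dissolved in DMSO, A595. Triplicates; IC50 by nonlinear regression.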

[1] = Hemolytic activity in mouse erythrocytes at 200 ug/ml after 1 hr by spectrophotometer; assay type: ADME, cell-based; details: erythrocyte
Outline: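 Mouse erythrocytes as a 2% suspension in 0.85% NaCl with 10 mM CaCl2. Compounds tested at 0.78-200 µg/mL; 1% DMSO served as negative control and 0.2% Triton X-100 set 100% hemolysis. After 1 h at room temperature and centrifugation, released hemoglobin in the supernatant measured at 540 nm absorbance.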

PBMC = test: Cytotoxicity against human PBMC after 72 hrs by alamar blue assay; assay type: cell-based
Outline: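 PBMC isolated from heparinized blood of healthy nonsmoking donors by Ficoll-Hypaque gradient. Cells at 3 × 10^5 cells/mL in RPMI 1640 with 20% FBS, 37 °C, 5% CO2, phytohemagglutinin 3% added at the start. Compounds added after 24 h at 0.078-5 µg/mL in DMSO (final below 0.1%), exposure 72 h. Alamar Blue added for the last 24 h; absorbance read at 570 and 595 nm, expressed as % reduced versus control.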

MDA-MB-435 = test: Cytotoxicity against human MDA-MB-435 cells after 69 hrs by MTT assay; assay type: functional, cell-based; details: MDA-MB-435, 69 h; outline: as §1
SF-295 = test: Cytotoxicity against human SF295 cells after 69 hrs by MTT assay; assay type: functional, cell-based; details: SF-295, 69 h; outline: as §1
HCT-8 = test: Cytotoxicity against human HCT8 cells after 69 hrs by MTT assay; assay type: functional, cell-based; details: HCT-8, 69 h; outline: as §1

| SMILES | IC50 (HL-60) [µM] | Activity [1] | IC50 (PBMC) [µM] | IC50 (MDA-MB-435) [µM] | IC50 (SF-295) [µM] | IC50 (HCT-8) [µM] |
| --- | --- | --- | --- | --- | --- | --- |
| C=C1C(=O)[C@@]23CC[C@H]4[C@@](C)(CCC[C@]4(C)C(=O)O)[C@@H]2CC[C@@H]1C3 | 2 | Not Active | > 10 | 4.2 | 3.7 | 1.5 |
| C=C1C(=O)O[C@@]23CC[C@H]4[C@@](C)(CCC[C@]4(C)C(=O)O)[C@@H]2CC[C@@H]1C3 (relative stereo) | 8.2 | Not Active | > 10 | > 10 | > 10 | 5.2 |
| C=C(C(=O)OC)C1C[C@H](OC(C)=O)C2=C(CC[C@@H]3[C@@](C)(C(=O)OC)C(=O)CC[C@@]23C)[C@@H]1OC(C)=O (relative stereo) [ABIETANE] | > 10 | Not Active | > 10 | > 10 | > 10 | > 10 |
| COc1cccc2c1C(=O)c1c(O)c3c(c(O)c1C2=O)C[C@@](O)(C(=O)CO)C[C@@H]3O[C@H]1C[C@H](N)[C@H](O)[C@H](C)O1 [DOXORUBICIN] | 0.05 |  | 0.5 | 1.67 | 0.37 | 0.09 |
